# Published values pooled from the literature.
# Each line is one published result; the experiments were not run side by side.
# Action: inhibitor
# EGFR: Epidermal growth factor receptor (EGFR, Homo sapiens, UniProt P00533)
# EGFR T790M: Epidermal growth factor receptor (EGFR, Homo sapiens, UniProt P00533, T790M)
# EGFR L858R/T790M: Epidermal growth factor receptor (EGFR, Homo sapiens, UniProt P00533, L858R/T790M)
SMILES,target,test,system,conditions,inhibition [%]
C=CC(=O)Nc1cc(Nc2nccc(Nc3cc(Cl)c(F)cc3C(C)(C)O)n2)c(OC)cc1N1CC[C@@H](N(C)C)C1,EGFR,enzyme activity,,1 µM,76
COc1cc2ncnc(Nc3ccc(Oc4ccccc4)cc3C)c2cc1OC,EGFR T790M,enzyme activity,,1 µM,50
COc1cc2c(Nc3cccc(OCCn4ccnc4[N+](=O)[O-])c3)ncnc2cc1OCCCN1CCOCC1,EGFR,"enzyme activity, FRET",,1 µM,24
CN1CC(Oc2cnc(C#N)cc2-c2ccn3nc(NC(=O)C4CC4)cc3c2)C1,EGFR,enzyme activity,,1 µM,-1
C=CC(=O)Nc1cc(Nc2nc(N3CCc4sccc4C3)c3sccc3n2)c(OC)cc1N1CCN(C)CC1,EGFR L858R/T790M,"enzyme activity, ELISA",,0.1 µM,25.6
CNCc1ccc(-c2cc(-c3nc(-c4ccc(S(=O)(=O)C(C)C)cc4)cnc3N)on2)cc1,EGFR,enzyme activity,,0.4 µM,0
O=C(CSc1nc2nccnc2c(=O)n1CCc1ccccc1)Nc1nccs1,EGFR,enzyme activity,,10 µM,-2
CNc1cc(Oc2cc(C(=O)Nc3cc(N4CCN(C)CC4)cc(C(F)(F)F)c3)ccc2C)ncn1,EGFR,"target engagement in cells, chemoproteomics",Huh-7,1 µM,-15.5
COc1cc(-c2cc(-c3ccc(N4CCNCC4)cc3)cnc2N)cc(OC)c1OC,EGFR T790M,enzyme activity,,0.1 µM,2
COc1cc2ncnc(Nc3ccc(Oc4ccccc4)c(C)c3C)c2cc1OC,EGFR T790M,enzyme activity,,1 µM,22
C=CC(=O)Nc1cc(Nc2nc(Nc3cnn(C)c3)c3sccc3n2)c(OC)cc1N(C)CCN(C)C,EGFR L858R/T790M,"enzyme activity, ELISA",,0.1 µM,6.7
CN(C)C1CCN(CC#Cc2nn(C3CCCC3)c3nc(NCc4ccccc4)ncc23)C1 (stereo not shown),EGFR,"enzyme activity, FRET",,1 µM,7
C=C(Cl)C(=O)Nc1cc(Nc2nc(N3CCc4sccc4C3)c3sccc3n2)c(OC)cc1N(C)CCN(C)C,EGFR L858R/T790M,"enzyme activity, ELISA",,0.1 µM,90.3
CCCS(=O)(=O)Nc1ccc(F)c(C(=O)c2c[nH]c3ncc(-c4ccc(Cl)cc4)cc23)c1F,EGFR,enzyme activity,,1 µM,< 10
C=CC(=O)Nc1cc(Nc2nc(N3CCc4sccc4C3)c3cccnc3n2)c(OC)cc1N1CCSCC1,EGFR L858R/T790M,"enzyme activity, ELISA",,0.1 µM,23.9
CS(=O)(=O)Nc1cccc(-c2csc(NC(=O)CSc3nc4nccnc4c(=O)n3CCc3ccccc3)n2)c1,EGFR,enzyme activity,,10 µM,-1
CCC(=O)Nc1cc(Nc2nc(N3CCc4sccc4C3)c3cccnc3n2)c(OC)cc1N1CCN(CCO)CC1,EGFR L858R/T790M,"enzyme activity, ELISA",,0.1 µM,30.3
CS(=O)(=O)Nc1cc(-c2ccc3ncnc(Nc4ccc(F)c(Cl)c4)c3c2)cnc1Cl,EGFR,"enzyme activity, FRET",,10 µM,90 to 100
CCC(=O)Nc1cc(Nc2nc(N3CCc4sccc4C3)c3cccnc3n2)c(OC)cc1N1CCOCC1,EGFR L858R/T790M,"enzyme activity, ELISA",,0.1 µM,7.6
CCOc1cc(-c2nncn2C)ccc1Nc1ncc2cc(C)nc(NCC(C)(C)C)c2n1,EGFR,"enzyme activity, FRET",,1 µM,< 15
COc1cc(N(C)CCN(C)C)c(NC(=O)C=C(C)C)cc1Nc1nc(Nc2cnn(C)c2)c2sccc2n1,EGFR L858R/T790M,"enzyme activity, ELISA",,0.1 µM,25.1
CC/C(=N\NC(=O)NCc1cccc(O)c1)c1ccc(O)c(C)c1O,"Epidermal growth factor receptor (EGFR, Homo sapiens, UniProt P00533, L858R)",enzyme activity,,0.1 µM,0.5
